Source: ChEMBL document CHEMBL4339192, “De Novo Designed Amphipathic α-Helical Antimicrobial Peptides Incorporating Dab and Dap Residues on the Polar Face To Treat the Gram-Negative Pathogen, Acinetobacter baumannii” (J Med Chem, 2019)
≈ marks a conversion by molar mass, not a printed value. Where a SMILES comes first, the peptide text is derived from it. [ ]: non-standard residue; d: D form. Dab = NCC[C@H](N)C(=O)O

Assays:
Acinetobacter baumannii [1] = test: Antibacterial activity against Acinetobacter baumannii 649 measured after 24 hrs in presence of 25% human serum by microtiter dilution method; assay type: functional; conditions: Acinetobacter baumannii, 649, 24 h
Method in brief: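 Blood strain 649 was tested by MH broth microdilution with and without 25% (v/v) human serum added to the medium. The test used a final inoculum of 5 × 10^5 cfu/mL and incubation at 37 °C. The ratio is the MIC in serum over the MIC in MH alone.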

[2] = Therapeutic index, ratio of HC50 for human RBC to MIC for polymyxin B/colistin-resistant Acinetobacter baumannii M89963; assay type: toxicity; conditions: human red blood cells, read-out: TI
Method in brief: (§1)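 T.I. = HC50/MIC. For HC50, peptide (quantified by amino acid analysis) was two-fold serially diluted over 12 concentrations up to 1000 μg/mL. It was incubated with 1% fresh human erythrocytes in PBS, pH 7.4, for 18 h at 37 °C. After 800g centrifugation, hemoglobin was read at 570 nm against water (100%) and no-peptide (0%) controls. HC50 came from a lysis-versus-concentration plot, average of 3 replicates.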

Acinetobacter baumannii [3] = test: Antibacterial activity against Acinetobacter baumannii 649 measured after 24 hrs by microtiter dilution method; assay type: functional; conditions: Acinetobacter baumannii, 649, 24 h
Method in brief: (§2)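 Broth microdilution in Mueller-Hinton (MH) medium. […] Plates were incubated 24 h at 37 °C. MIC was the lowest peptide concentration that inhibited growth, based on three sets of replicates.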

[4] = Therapeutic index, ratio of HC50 for human RBC to MIC for polymyxin B/colistin-resistant Acinetobacter baumannii M89955; assay type: toxicity; conditions: human red blood cells, read-out: TI; method in brief: as §1
[5] = Therapeutic index, ratio of HC50 for human RBC to MIC for polymyxin B/colistin-resistant Acinetobacter baumannii M89953; assay type: toxicity; conditions: human red blood cells, read-out: TI; method in brief: as §1
[6] = Therapeutic index, ratio of HC50 for human RBC to MIC for polymyxin B/colistin-resistant Acinetobacter baumannii M89951; assay type: toxicity; conditions: human red blood cells, read-out: TI; method in brief: as §1
[7] = Therapeutic index, ratio of HC50 for human RBC to MIC for polymyxin B/colistin-resistant Acinetobacter baumannii M89952; assay type: toxicity; conditions: human red blood cells, read-out: TI; method in brief: as §1
[8] = Therapeutic index, ratio of HC50 for human RBC to MIC for polymyxin B/colistin-resistant Acinetobacter baumannii M89949; assay type: toxicity; conditions: human red blood cells, read-out: TI; method in brief: as §1
[9] = Hemolytic activity against human RBC measured after 18 hrs by spectrophotometric method; assay type: ADME, cell-based, Erythrocyte; conditions: human red blood cells (erythrocytes)
Method in brief: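 Peptide (amount by amino acid analysis), two-fold serial dilutions at 12 concentrations up to 1000 μg/mL, with 1% human erythrocytes in PBS pH 7.4, 37 °C, 18 h. Unlysed cells removed by centrifugation (800g); hemoglobin read at 570 nm. Water-lysed cells = 100%, no-peptide cells = 0%. HC50 from plot of % lysis vs concentration (μM), average of 3 replicates.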

[10] = Therapeutic index, ratio of HC50 for human RBC to MIC for polymyxin B/colistin-resistant Acinetobacter baumannii M89941; assay type: toxicity; conditions: human red blood cells, read-out: TI; method in brief: as §1
Acinetobacter baumannii [11] = test: Antibacterial activity against Acinetobacter baumannii isolate 1001611 measured after 24 hrs by microtiter dilution method; assay type: functional; conditions: isolate 1001611, 24 h; method in brief: as §2
Acinetobacter baumannii [12] = test: Antibacterial activity against Acinetobacter baumannii isolate 1007660 measured after 24 hrs by microtiter dilution method; assay type: functional; conditions: isolate 1007660, 24 h; method in brief: as §2
Acinetobacter baumannii [13] = test: Antibacterial activity against Acinetobacter baumannii isolate 1021371 measured after 24 hrs by microtiter dilution method; assay type: functional; conditions: isolate 1021371, 24 h; method in brief: as §2
Acinetobacter baumannii [14] = test: Antibacterial activity against Acinetobacter baumannii isolate 952654 measured after 24 hrs by microtiter dilution method; assay type: functional; conditions: isolate 952654, 24 h; method in brief: as §2
Acinetobacter baumannii [15] = test: Antibacterial activity against Acinetobacter baumannii isolate 9383370 measured after 24 hrs by microtiter dilution method; assay type: functional; conditions: isolate 9383370, 24 h; method in brief: as §2
Acinetobacter baumannii [16] = test: Antibacterial activity against Acinetobacter baumannii isolate 961997 measured after 24 hrs by microtiter dilution method; assay type: functional; conditions: isolate 961997, 24 h; method in brief: as §2
Acinetobacter baumannii [17] = test: Antibacterial activity against Acinetobacter baumannii isolate 1002956 measured after 24 hrs by microtiter dilution method; assay type: functional; conditions: isolate 1002956, 24 h; method in brief: as §2
Acinetobacter baumannii [18] = test: Antibacterial activity against Acinetobacter baumannii isolate 977751 measured after 24 hrs by microtiter dilution method; assay type: functional; conditions: isolate 977751, 24 h; method in brief: as §2
Acinetobacter baumannii [19] = test: Antibacterial activity against Acinetobacter baumannii isolate 1035166 measured after 24 hrs by microtiter dilution method; assay type: functional; conditions: isolate 1035166, 24 h; method in brief: as §2
Acinetobacter baumannii [20] = test: Antibacterial activity against Acinetobacter baumannii isolate 1010282 measured after 24 hrs by microtiter dilution method; assay type: functional; conditions: isolate 1010282, 24 h; method in brief: as §2
Acinetobacter baumannii [21] = test: Antibacterial activity against Acinetobacter baumannii isolate 1010245 measured after 24 hrs by microtiter dilution method; assay type: functional; conditions: isolate 1010245, 24 h; method in brief: as §2
Acinetobacter baumannii [22] = test: Antibacterial activity against Acinetobacter baumannii isolate 1017395 measured after 24 hrs by microtiter dilution method; assay type: functional; conditions: isolate 1017395, 24 h; method in brief: as §2
Acinetobacter baumannii [23] = test: Antibacterial activity against Acinetobacter baumannii isolate 968886 measured after 24 hrs by microtiter dilution method; assay type: functional; conditions: isolate 968886, 24 h; method in brief: as §2
Acinetobacter baumannii [24] = test: Antibacterial activity against Acinetobacter baumannii isolate 964304 measured after 24 hrs by microtiter dilution method; assay type: functional; conditions: isolate 964304, 24 h; method in brief: as §2
Acinetobacter baumannii [25] = test: Antibacterial activity against Acinetobacter baumannii isolate 963659 measured after 24 hrs by microtiter dilution method; assay type: functional; conditions: isolate 963659, 24 h; method in brief: as §2
Acinetobacter baumannii [26] = test: Antibacterial activity against Acinetobacter baumannii isolate 963618 measured after 24 hrs by microtiter dilution method; assay type: functional; conditions: isolate 963618, 24 h; method in brief: as §2
Acinetobacter baumannii [27] = test: Antibacterial activity against Acinetobacter baumannii isolate 1018887 measured after 24 hrs by microtiter dilution method; assay type: functional; conditions: isolate 1018887, 24 h; method in brief: as §2
Acinetobacter baumannii [28] = test: Antibacterial activity against Acinetobacter baumannii isolate 1035794 measured after 24 hrs by microtiter dilution method; assay type: functional; conditions: isolate 1035794, 24 h; method in brief: as §2
Acinetobacter baumannii [29] = test: Antibacterial activity against Acinetobacter baumannii isolate 981650 measured after 24 hrs by microtiter dilution method; assay type: functional; conditions: isolate 981650, 24 h; method in brief: as §2
Acinetobacter baumannii [30] = test: Antibacterial activity against Acinetobacter baumannii isolate 965463 measured after 24 hrs by microtiter dilution method; assay type: functional; conditions: isolate 965463, 24 h; method in brief: as §2
Acinetobacter baumannii [31] = test: Antibacterial activity against polymyxin B/colistin-resistant Acinetobacter baumannii M89963 measured after 24 hrs by microtiter dilution method; assay type: functional; conditions: M89963, 24 h; method in brief: as §2
Acinetobacter baumannii [32] = test: Antibacterial activity against polymyxin B/colistin-resistant Acinetobacter baumannii M89955 measured after 24 hrs by microtiter dilution method; assay type: functional; conditions: M89955, 24 h; method in brief: as §2
Acinetobacter baumannii [33] = test: Antibacterial activity against polymyxin B/colistin-resistant Acinetobacter baumannii M89953 measured after 24 hrs by microtiter dilution method; assay type: functional; conditions: M89953, 24 h; method in brief: as §2
Acinetobacter baumannii [34] = test: Antibacterial activity against polymyxin B/colistin-resistant Acinetobacter baumannii M89952 measured after 24 hrs by microtiter dilution method; assay type: functional; conditions: M89952, 24 h; method in brief: as §2
Acinetobacter baumannii [35] = test: Antibacterial activity against polymyxin B/colistin-resistant Acinetobacter baumannii M89951 measured after 24 hrs by microtiter dilution method; assay type: functional; conditions: M89951, 24 h; method in brief: as §2
Acinetobacter baumannii [36] = test: Antibacterial activity against polymyxin B/colistin-resistant Acinetobacter baumannii M89949 measured after 24 hrs by microtiter dilution method; assay type: functional; conditions: M89949, 24 h; method in brief: as §2
Acinetobacter baumannii [37] = test: Antibacterial activity against polymyxin B/colistin-resistant Acinetobacter baumannii M89941 measured after 24 hrs by microtiter dilution method; assay type: functional; conditions: M89941, 24 h; method in brief: as §2

Compound: CC(=O)N[C@H](CCCCN)C(=O)N[C@H](CC(C)C)C(=O)N[C@@H](CCN)C(=O)N[C@H](CO)C(=O)N[C@H](CC(C)C)C(=O)N[C@H](CC(C)C)C(=O)N[C@@H](CCN)C(=O)N[C@@H](C(=O)N[C@H](CC(C)C)C(=O)N[C@H](CO)C(=O)N[C@@H](CCN)C(=O)N[C@H](C)C(=O)N[C@H](CCCCN)C(=O)N[C@H](C)C(=O)N[C@H](C)C(=O)N[C@H](CCCCN)C(=O)N[C@H](CC(C)C)C(=O)N[C@@H](CCN)C(=O)N[C@@H](C(=O)N[C@H](CC(C)C)C(=O)N[C@H](CC(C)C)C(=O)N[C@@H](CCN)C(=O)N[C@H](C)C(=O)N[C@H](CC(C)C)C(=O)N[C@H](CO)C(=O)N[C@@H](CCN)C(N)=O)[C@H](C)O)[C@H](C)O (Ac-[dK][dL][Dab][dS][dL][dL][Dab][dT][dL][dS][Dab][dA][dK][dA][dA][dK][dL][Dab][dT][dL][dL][Dab][dA][dL][dS][Dab]-NH2)
- MIC (Acinetobacter baumannii [1]): 0.2 µM
- selectivity ratio [2]: > 742
- MIC (Acinetobacter baumannii [3]): 0.7 µM (≈ 1.89 µg/mL)
- selectivity ratio [4]: > 742
- selectivity ratio [5]: > 742
- selectivity ratio [6]: > 742
- selectivity ratio [7]: > 742
- selectivity ratio [8]: > 742
- HC50 at 18 h [9]: > 742 µM
- selectivity ratio [10]: > 742
- MIC (Acinetobacter baumannii [11]): 0.7 µM (≈ 1.89 µg/mL)
- MIC (Acinetobacter baumannii [12]): 0.7 µM (≈ 1.89 µg/mL)
- MIC (Acinetobacter baumannii [13]): 1.5 µM (≈ 4.05 µg/mL)
- MIC (Acinetobacter baumannii [14]): 1.5 µM (≈ 4.05 µg/mL)
- MIC (Acinetobacter baumannii [15]): 0.7 µM (≈ 1.89 µg/mL)
- MIC (Acinetobacter baumannii [16]): 0.7 µM (≈ 1.89 µg/mL)
- MIC (Acinetobacter baumannii [17]): 0.7 µM (≈ 1.89 µg/mL)
- MIC (Acinetobacter baumannii [18]): 0.7 µM (≈ 1.89 µg/mL)
- MIC (Acinetobacter baumannii [19]): 0.7 µM (≈ 1.89 µg/mL)
- MIC (Acinetobacter baumannii [20]): 0.7 µM (≈ 1.89 µg/mL)
- MIC (Acinetobacter baumannii [21]): 0.7 µM (≈ 1.89 µg/mL)
- MIC (Acinetobacter baumannii [22]): 3 µM (≈ 8.09 µg/mL)
- MIC (Acinetobacter baumannii [23]): 1.5 µM (≈ 4.05 µg/mL)
- MIC (Acinetobacter baumannii [24]): 1.5 µM (≈ 4.05 µg/mL)
- MIC (Acinetobacter baumannii [25]): 0.7 µM (≈ 1.89 µg/mL)
- MIC (Acinetobacter baumannii [26]): 0.7 µM (≈ 1.89 µg/mL)
- MIC (Acinetobacter baumannii [27]): 0.7 µM (≈ 1.89 µg/mL)
- MIC (Acinetobacter baumannii [28]): 1.5 µM (≈ 4.05 µg/mL)
- MIC (Acinetobacter baumannii [29]): 0.7 µM (≈ 1.89 µg/mL)
- MIC (Acinetobacter baumannii [30]): 3 µM (≈ 8.09 µg/mL)
- MIC (Acinetobacter baumannii [31]): 1.4 µM (≈ 3.78 µg/mL)
- MIC (Acinetobacter baumannii [32]): 0.7 µM (≈ 1.89 µg/mL)
- MIC (Acinetobacter baumannii [33]): 1.4 µM (≈ 3.78 µg/mL)
- MIC (Acinetobacter baumannii [34]): 0.7 µM (≈ 1.89 µg/mL)
- MIC (Acinetobacter baumannii [35]): 1.4 µM (≈ 3.78 µg/mL)
- MIC (Acinetobacter baumannii [36]): 0.7 µM (≈ 1.89 µg/mL)
- MIC (Acinetobacter baumannii [37]): 0.7 µM (≈ 1.89 µg/mL)
